Data from ChEMBL document CHEMBL1177639, “Synthesis and biological evaluation of 5-substituted and 4,5-disubstituted-2-arylamino oxazole TRPV1 antagonists” (Bioorg Med Chem, 2010).
pIC50: −log10 of the molar value.

Assays:
[1] = Plasma clearance in rat at 10 umol/kg, iv and po; format: ADME, organism-based
In short: (§1)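 Rat pharmacokinetics after 10 µmol/kg dosing, three animals per group for each of the iv and oral routes. Parameters reported are Vb (iv), CLp, t1/2 (iv), oral Cmax and oral bioavailability.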

[2] = Bioavailability in rat at 10 umol/kg, po; format: ADME, organism-based; conditions: in vivo; in short: as §1
[3] = Cmax in rat at 10 umol/kg, po; format: ADME, organism-based; parameters: dose 10 umol/kg, route oral; conditions: in vivo; in short: as §1
[4] = Half life in rat at 10 umol/kg, iv; format: ADME, organism-based; conditions: in vivo; in short: as §1
[5] = Terminal phase volume of distribution […] in rat at 10 umol/kg, iv; format: ADME, organism-based; conditions: in vivo, read-out: Vbeta; in short: as §1
[6] = biological target: Transient receptor potential cation channel subfamily V member 1 (Homo sapiens, UniProt Q8NER1); assay: Antagonist activity at human recombinant TRPV1 receptor expressed in human 1321 cells assessed as inhibition of capsaicin-induced in intracellular calcium levels by FLIPR assay; format: functional, cell-based
Transient receptor potential cation channel subfamily V member 1, sequence (Q8NER1 whole entry): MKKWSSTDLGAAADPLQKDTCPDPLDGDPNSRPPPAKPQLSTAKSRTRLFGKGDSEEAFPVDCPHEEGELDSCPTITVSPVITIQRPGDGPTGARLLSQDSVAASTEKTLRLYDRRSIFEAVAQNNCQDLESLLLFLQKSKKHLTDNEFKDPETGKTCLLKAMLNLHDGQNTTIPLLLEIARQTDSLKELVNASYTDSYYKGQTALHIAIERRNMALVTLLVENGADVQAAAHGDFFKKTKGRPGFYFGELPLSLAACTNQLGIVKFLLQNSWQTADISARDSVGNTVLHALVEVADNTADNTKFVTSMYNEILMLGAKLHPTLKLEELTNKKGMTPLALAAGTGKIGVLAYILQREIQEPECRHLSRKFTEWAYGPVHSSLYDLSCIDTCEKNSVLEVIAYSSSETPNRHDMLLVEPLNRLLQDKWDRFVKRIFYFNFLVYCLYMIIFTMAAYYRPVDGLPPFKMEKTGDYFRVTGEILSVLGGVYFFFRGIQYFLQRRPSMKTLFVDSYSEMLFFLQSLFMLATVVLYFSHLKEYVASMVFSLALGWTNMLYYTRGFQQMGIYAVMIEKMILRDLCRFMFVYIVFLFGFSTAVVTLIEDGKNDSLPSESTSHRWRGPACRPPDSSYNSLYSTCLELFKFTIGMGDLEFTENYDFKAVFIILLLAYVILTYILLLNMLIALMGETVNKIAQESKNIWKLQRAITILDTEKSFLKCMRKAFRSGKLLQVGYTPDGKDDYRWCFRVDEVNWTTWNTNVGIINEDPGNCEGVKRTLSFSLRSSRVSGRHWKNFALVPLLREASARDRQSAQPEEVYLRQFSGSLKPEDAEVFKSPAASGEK

[7] = Ratio of drug level in brain to plasma in rat at 10 umol/kg, iv and po; format: ADME, organism-based; conditions: read-out: BPR
[8] = biological target: T1, Transient receptor potential cation channel subfamily V member 2 (Rattus norvegicus, UniProt Q9WUD2); assay: Antagonist activity at rat TRPV2 receptor; format: functional
T1 sequence (Q9WUD2 whole entry): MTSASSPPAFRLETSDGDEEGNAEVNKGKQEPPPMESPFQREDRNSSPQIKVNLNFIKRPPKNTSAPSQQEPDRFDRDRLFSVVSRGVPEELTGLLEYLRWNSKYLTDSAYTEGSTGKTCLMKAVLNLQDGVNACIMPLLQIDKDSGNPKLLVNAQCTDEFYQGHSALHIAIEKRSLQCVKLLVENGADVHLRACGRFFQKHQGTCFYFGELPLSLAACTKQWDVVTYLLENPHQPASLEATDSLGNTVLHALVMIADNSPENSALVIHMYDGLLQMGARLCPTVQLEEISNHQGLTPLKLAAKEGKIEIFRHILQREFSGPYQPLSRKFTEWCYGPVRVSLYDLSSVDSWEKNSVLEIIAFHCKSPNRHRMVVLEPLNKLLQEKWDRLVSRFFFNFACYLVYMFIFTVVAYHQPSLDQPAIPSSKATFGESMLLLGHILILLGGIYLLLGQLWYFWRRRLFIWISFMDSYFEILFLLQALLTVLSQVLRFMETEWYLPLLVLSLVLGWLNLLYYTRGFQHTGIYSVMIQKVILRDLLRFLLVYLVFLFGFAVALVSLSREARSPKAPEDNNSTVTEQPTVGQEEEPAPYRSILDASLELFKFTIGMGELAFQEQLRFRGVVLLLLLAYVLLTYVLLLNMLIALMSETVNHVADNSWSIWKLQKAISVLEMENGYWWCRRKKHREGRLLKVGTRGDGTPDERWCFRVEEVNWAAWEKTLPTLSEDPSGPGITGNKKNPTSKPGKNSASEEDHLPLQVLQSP

[9] = biological target: T2, Transient receptor potential cation channel subfamily V member 3 (Homo sapiens, UniProt Q8NET8); assay: Antagonist activity at human TRPV3 receptor; format: functional
T2 sequence (Q8NET8 whole entry): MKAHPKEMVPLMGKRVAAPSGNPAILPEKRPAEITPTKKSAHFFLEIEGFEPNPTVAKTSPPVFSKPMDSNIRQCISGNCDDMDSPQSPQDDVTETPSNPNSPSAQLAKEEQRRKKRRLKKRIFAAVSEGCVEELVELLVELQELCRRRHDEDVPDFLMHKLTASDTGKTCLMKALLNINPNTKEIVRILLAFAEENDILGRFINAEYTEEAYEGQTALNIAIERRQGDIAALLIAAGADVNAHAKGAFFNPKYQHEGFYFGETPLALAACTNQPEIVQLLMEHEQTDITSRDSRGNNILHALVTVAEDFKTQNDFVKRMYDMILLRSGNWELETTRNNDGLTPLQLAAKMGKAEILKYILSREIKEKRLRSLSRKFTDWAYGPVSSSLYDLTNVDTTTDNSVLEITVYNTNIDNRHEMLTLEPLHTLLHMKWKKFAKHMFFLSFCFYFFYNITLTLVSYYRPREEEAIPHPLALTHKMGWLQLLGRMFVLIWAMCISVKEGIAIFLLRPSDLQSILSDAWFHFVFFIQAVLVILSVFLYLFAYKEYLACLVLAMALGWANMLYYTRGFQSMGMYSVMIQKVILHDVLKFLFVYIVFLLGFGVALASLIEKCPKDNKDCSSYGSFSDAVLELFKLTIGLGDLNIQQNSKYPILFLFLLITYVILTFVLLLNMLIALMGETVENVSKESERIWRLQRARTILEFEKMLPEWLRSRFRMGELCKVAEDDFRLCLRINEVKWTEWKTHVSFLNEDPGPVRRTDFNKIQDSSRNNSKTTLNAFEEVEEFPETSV

Rattus norvegicus [10] = assay: Analgesic activity against carrageenan-induced thermal hyperalgesia in Sprague-Dawley rat assessed as paw withdrawal latency at 10 umol/kg, po by hotbox assay; format: functional
[11] = biological target: Transient receptor potential cation channel subfamily M member 8 (Homo sapiens, UniProt Q7Z2W7); assay: Antagonist activity at human TRPM8 receptor; format: functional
Transient receptor potential cation channel subfamily M member 8, sequence (Q7Z2W7 whole entry): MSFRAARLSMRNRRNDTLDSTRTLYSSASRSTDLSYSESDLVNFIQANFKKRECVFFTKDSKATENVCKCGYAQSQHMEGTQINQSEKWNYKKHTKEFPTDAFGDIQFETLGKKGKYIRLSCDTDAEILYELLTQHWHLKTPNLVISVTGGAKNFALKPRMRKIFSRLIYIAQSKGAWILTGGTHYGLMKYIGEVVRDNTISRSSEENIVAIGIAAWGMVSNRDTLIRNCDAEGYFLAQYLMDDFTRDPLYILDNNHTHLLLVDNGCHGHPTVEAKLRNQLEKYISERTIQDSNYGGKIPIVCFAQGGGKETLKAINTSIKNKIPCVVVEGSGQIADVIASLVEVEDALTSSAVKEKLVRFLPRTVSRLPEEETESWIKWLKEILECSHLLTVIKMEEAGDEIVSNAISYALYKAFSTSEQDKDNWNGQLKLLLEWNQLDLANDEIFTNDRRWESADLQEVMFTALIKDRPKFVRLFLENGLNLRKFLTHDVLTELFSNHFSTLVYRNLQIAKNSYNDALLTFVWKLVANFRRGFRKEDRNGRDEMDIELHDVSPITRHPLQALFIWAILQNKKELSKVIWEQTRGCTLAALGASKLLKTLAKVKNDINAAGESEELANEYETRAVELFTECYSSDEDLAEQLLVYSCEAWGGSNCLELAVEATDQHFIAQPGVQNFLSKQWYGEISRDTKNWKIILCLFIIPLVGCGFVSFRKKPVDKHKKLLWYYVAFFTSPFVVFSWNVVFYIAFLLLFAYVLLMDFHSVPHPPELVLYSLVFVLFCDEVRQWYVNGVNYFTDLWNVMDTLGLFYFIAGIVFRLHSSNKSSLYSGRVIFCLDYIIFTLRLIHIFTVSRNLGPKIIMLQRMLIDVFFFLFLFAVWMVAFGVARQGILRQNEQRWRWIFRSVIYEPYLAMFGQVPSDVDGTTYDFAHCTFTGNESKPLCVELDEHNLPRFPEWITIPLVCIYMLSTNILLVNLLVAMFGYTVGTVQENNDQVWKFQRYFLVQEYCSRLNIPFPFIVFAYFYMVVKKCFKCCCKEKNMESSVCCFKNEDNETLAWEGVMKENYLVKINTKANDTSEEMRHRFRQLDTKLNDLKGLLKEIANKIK

[12] = biological target: Voltage-gated inwardly rectifying potassium channel KCNH2 (Homo sapiens, UniProt Q12809); assay: Inhibition of human ERG
Voltage-gated inwardly rectifying potassium channel KCNH2, sequence (Q12809 whole entry): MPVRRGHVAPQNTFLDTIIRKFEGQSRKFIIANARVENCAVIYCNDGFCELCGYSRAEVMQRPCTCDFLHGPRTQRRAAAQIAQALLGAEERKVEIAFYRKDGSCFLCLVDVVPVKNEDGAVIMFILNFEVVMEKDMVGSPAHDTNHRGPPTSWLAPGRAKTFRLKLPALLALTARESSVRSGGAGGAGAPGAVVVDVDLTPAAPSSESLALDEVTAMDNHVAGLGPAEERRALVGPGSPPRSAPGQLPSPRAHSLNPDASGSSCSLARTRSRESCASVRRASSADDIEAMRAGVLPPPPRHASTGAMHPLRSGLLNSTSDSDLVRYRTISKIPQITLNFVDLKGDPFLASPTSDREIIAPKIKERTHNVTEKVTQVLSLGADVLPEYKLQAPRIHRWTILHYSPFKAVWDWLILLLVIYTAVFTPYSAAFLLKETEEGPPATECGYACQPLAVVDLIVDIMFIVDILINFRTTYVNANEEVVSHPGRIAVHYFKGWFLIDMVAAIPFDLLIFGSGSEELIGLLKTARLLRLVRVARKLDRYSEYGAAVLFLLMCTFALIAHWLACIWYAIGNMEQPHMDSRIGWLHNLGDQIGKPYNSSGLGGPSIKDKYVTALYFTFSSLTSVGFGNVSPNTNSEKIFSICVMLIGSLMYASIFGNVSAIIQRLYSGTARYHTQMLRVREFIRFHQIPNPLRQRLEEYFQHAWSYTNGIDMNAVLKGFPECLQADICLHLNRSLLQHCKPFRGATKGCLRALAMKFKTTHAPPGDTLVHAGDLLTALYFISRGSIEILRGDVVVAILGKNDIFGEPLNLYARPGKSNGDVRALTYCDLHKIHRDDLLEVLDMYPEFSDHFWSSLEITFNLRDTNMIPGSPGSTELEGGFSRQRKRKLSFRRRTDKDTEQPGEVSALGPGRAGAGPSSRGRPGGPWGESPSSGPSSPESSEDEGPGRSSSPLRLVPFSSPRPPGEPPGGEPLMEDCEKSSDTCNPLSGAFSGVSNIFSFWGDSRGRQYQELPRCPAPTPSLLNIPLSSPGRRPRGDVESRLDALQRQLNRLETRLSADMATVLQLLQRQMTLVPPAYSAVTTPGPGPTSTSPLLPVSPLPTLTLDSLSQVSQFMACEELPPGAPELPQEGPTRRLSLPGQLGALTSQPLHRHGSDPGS

Canis familiaris = assay: Cardiotoxicity in anesthetized dog assessed as effect on hemodynamics at 57 times Cmax concentration; conditions: in vivo
[13] = Inhibition of human cytochrom P450; format: ADME
[14] = biological target: Transient receptor potential cation channel subfamily V member 4 (Homo sapiens, UniProt Q9HBA0); assay: Antagonist activity at human TRPV4 receptor; format: functional
Transient receptor potential cation channel subfamily V member 4, sequence (Q9HBA0 whole entry): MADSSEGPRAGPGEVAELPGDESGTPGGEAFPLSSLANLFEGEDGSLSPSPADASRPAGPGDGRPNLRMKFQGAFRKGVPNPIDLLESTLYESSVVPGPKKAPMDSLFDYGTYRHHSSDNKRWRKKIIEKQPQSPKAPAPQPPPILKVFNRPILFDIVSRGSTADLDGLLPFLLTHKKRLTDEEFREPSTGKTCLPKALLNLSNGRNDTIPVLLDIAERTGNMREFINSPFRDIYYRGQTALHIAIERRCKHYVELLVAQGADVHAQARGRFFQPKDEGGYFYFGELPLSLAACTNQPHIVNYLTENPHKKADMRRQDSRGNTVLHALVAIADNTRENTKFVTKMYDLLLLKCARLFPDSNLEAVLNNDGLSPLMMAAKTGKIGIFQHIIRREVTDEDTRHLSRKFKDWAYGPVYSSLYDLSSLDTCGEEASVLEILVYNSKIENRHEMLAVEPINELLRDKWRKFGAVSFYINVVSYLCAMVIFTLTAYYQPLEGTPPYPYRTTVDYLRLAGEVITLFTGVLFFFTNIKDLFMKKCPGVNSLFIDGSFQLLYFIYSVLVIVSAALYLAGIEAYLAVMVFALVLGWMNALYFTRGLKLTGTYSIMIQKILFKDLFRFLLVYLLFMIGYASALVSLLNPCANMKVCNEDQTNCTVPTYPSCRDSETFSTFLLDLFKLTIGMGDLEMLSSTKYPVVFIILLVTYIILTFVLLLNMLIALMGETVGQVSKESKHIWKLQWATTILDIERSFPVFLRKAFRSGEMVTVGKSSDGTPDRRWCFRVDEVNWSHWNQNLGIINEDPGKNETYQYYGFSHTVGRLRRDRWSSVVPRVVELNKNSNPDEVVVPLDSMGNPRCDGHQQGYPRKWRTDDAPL

Rattus norvegicus [15] = assay: Analgesic activity in po dosed rat osteoarthritis model; format: functional
Salmonella typhimurium = assay: Mutagenic activity in Salmonella Typhimurium by Ames test; format: toxicity, organism-based; conditions: salmonella enterica subsp. enterica serovar typhimurium

For OC1CCc2cccc(Nc3ncc(-c4ccc(C(F)(F)F)cc4)o3)c2C1 (stereo unspecified), the clearance [1] was 85 mL/min/kg, the bioavailability [2] was 5% and the Cmax [3] was 23 ng/mL. For the same compound, the half-life [4] was 0.7 h, the Vd [5] was 5.4 L/kg and the pIC50 [6] was 8.08.

In the case of FC(F)(F)c1ccc(-c2cnc(Nc3cccc4cnccc34)o2)cc1, the pIC50 [6] was 6.64.

Compound OC1CCc2cccc(Nc3ncc(-c4ccccc4)o3)c2C1 (stereo unspecified) has a pIC50 [6] of 6.73.

CC(C)(C)c1ccc(-c2cnc(Nc3cccc4c3CC(O)CC4)o2)cc1 (stereo unspecified) gave a pIC50 [6] of 7.59.

Compound OC1CCc2cccc(Nc3nc(-c4ccc(F)cc4)c(-c4ccc(C(F)(F)F)cc4)o3)c2C1 (stereo unspecified) has a Kp [7] of 0.21 and a pIC50 [6] of 8.89.

COc1ccc(-c2cnc(Nc3cccc4c3CC(O)CC4)o2)cc1 (stereo unspecified) gave a pIC50 [6] of 7.09.

Work on OC1CCc2cccc(Nc3ncc(-c4ccc(Cl)cc4)o3)c2C1 (stereo unspecified) yielded a pIC50 [6] of 7.82.

Cc1nc(Nc2cccc3c2C[C@@H](O)CC3)oc1-c1ccc(C(F)(F)F)cc1 showed a clearance [1] of 73.3 mL/min/kg, a bioavailability [2] of 7% and a Cmax [3] of 20 ng/mL. The half-life [4] was 1.9 h, the Kp [7] was 3 and the Vd [5] was 12 L/kg.

Compound Cc1cccc(-c2cnc(Nc3cccc4c3CC(O)CC4)o2)c1 (stereo unspecified) has a pIC50 [6] of 6.80.

With OC1CCc2cccc(Nc3ncc(Cc4ccccc4)o3)c2C1 (stereo unspecified) the pIC50 [6] was 5.74.

Compound CCc1nc(Nc2cccc3c2CC(O)CC3)oc1-c1ccc(C(F)(F)F)cc1 (stereo unspecified) has a Kp [7] of 3.7 and a pIC50 [6] of 8.68.

For OC1CCc2c(cccc2Nc2ncc(-c3ccc(C(F)(F)F)cc3)o2)C1 (stereo unspecified), the pIC50 [6] was 6.92.

Cc1ccc(-c2cnc(Nc3cccc4c3CC(O)CC4)o2)cc1 (stereo unspecified) showed a pIC50 [6] of 7.21.

FC(F)(F)c1ccc(-c2cnc(Nc3cccc4[nH]ncc34)o2)cc1 showed a pIC50 [6] of 7.00.

CC1(O)CCc2cccc(Nc3ncc(-c4ccc(C(F)(F)F)cc4)o3)c2C1 (stereo unspecified) showed a pIC50 [6] of 6.08.

Work on CC(C)c1nc(Nc2cccc3c2CC(O)CC3)oc1-c1ccc(C(F)(F)F)cc1 (stereo unspecified) yielded a pIC50 [6] of 6.94.

Work on Cc1ccccc1-c1cnc(Nc2cccc3c2CC(O)CC3)o1 (stereo unspecified) yielded a pIC50 [6] of 6.38.

Oc1ccc2cccc(Nc3ncc(-c4ccc(C(F)(F)F)cc4)o3)c2c1 showed a pIC50 [6] of 8.30.

With OC1CCc2cccc(Nc3nc(-c4ccccc4)co3)c2C1 (stereo unspecified) the pIC50 [6] was 6.06.

OC1CCc2cccc(Nc3nc(Br)c(-c4ccc(C(F)(F)F)cc4)o3)c2C1 (stereo unspecified) showed a pIC50 [6] of 8.05.

Compound COC1CCc2cccc(Nc3ncc(-c4ccc(C(F)(F)F)cc4)o3)c2C1 (stereo unspecified) has a pIC50 [6] of 6.82.

N#Cc1ccc(-c2nc(Nc3cccc4c3CC(O)CC4)oc2-c2ccc(C(F)(F)F)cc2)cc1 (stereo unspecified) gave a Kp [7] of 0.13 and a pIC50 [6] of 8.70.

NC1CCc2cccc(Nc3ncc(-c4ccc(C(F)(F)F)cc4)o3)c2C1 (stereo unspecified) showed a pIC50 [6] of 6.49.

Compound Cc1nc(Nc2cccc3c2CC(O)CC3)oc1-c1ccc(C(F)(F)F)cc1 (stereo unspecified) has a clearance [1] of 40 mL/min/kg, a bioavailability [2] of 33% and a Cmax [3] of 96 ng/mL. It also gave a half-life [4] of 2.8 h, a Kp [7] of 3 and a Vd [5] of 10 L/kg.

CN(c1ncc(-c2ccc(C(F)(F)F)cc2)o1)c1cccc2c1CC(O)CC2 (stereo unspecified) gave a pIC50 [6] of 6.56.

With O=C1CCc2cccc(Nc3ncc(-c4ccc(C(F)(F)F)cc4)o3)c2C1 the pIC50 [6] was 6.43.

OC1CCc2cccc(Nc3ncc(-c4ccc(N5CCCC5)cc4)o3)c2C1 (stereo unspecified) showed a pIC50 [6] of 7.00.

With Cc1nc(Nc2cccc3c2C[C@H](O)CC3)oc1-c1ccc(C(F)(F)F)cc1 the pIC50 [8] was 4.43, the pIC50 [9] was < 4.00 and the clearance [1] was 20 mL/min/kg. It also gave a bioavailability [2] of 52%, an Activity (Rattus norvegicus [10]) of 52% and a pIC50 [11] of 4.36. For the same compound, the Cmax [3] was 130 ng/mL, the half-life [4] was 3.8 h and the “inhibition (INH)” value [12] was “Not Active”. For the same compound, the Activity (Canis familiaris) was “Non-toxic”, the Kp [7] was 3 and the “inhibition (INH)” value [13] was “Not Active”. The pIC50 [14] was < 4.00, the Vd [5] was 6.8 L/kg and the ED50 (Rattus norvegicus [15]) was 14 µmol/kg. For the same compound, the Activity (Salmonella typhimurium) was “Non-toxic”.
